DNMT1 inh: DNMT1 (human) enzyme inhibition; 0.83% of 360,000 active; DNMT1 molecular beacon, Hinp1I cleavage, fluorescence; P26358; inhibition (reported as % activation of signal), % at 10 µM; in the data active means inhibition above about 50%
SUMO1-SIM PPI: modulators of human SUMO1-mediated protein-protein interactions. P63165. 0.33% of 360,000 active. inhibition, % at 20 µM. AID 602429. SUMO1 binding to a labelled peptide, TR-FRET, 1 h; in the data active means inhibition above about 37%
Target sequence (P63165 whole entry, looked up): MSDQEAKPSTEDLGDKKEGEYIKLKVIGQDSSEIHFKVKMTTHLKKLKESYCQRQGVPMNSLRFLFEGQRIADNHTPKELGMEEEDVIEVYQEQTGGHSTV
Scp1 inh: blocks human Scp-1 phosphatase activity | Q9GZU7 | inhibition, % at 20 µM | 0.88% of 340,000 active | Recombinant Scp1, phosphopeptide, malachite green phosphate absorbance;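 active means inhibition above about 50% at 20 µM, limit read from the data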;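 further: plate controls were DMSO wells with enzyme for no effect and wells lacking enzyme for full effect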
Target sequence (Q9GZU7 76-261 limits assumed): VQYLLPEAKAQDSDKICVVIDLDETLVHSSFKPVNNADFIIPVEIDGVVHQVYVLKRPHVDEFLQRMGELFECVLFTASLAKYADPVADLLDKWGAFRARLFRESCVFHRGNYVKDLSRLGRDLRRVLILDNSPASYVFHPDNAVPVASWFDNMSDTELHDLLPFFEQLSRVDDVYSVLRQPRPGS
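Material: truncated SCP-1 phosphatase (76-261aa) / Buffer or medium: 50 mM Tris acetate pH 5.5, 0.005% Tween-20, 10 mM MgCl2 / Compound dosing: one concentration, 20 µM, with 1.0% DMSO / Incubation: 45 min room-temperature reaction, 5 min colour, 30 min stabiliser / Detection: colorimetric free-phosphate detection, absorbance 630 nm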
STEP block: blocks human striatal-enriched tyrosine phosphatase | P54829 | recombinant STEP, OMFP fluorogenic substrate, fluorescence | inhibition, % at 20 µM | 0.25% of 360,000 active | AID 588621;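 active means inhibition at 20 µM, scaled per plate between control wells, above about 37%, limit read from the data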;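 further: 0% = DMSO with enzyme and substrate and 100% = substrate only without enzyme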
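Also added – OMFP at 25 µM · Test system – STEP tyrosine phosphatase · Technique – FITC-channel fluorescence of OMFP product · Schedule – 20 min at room temperature, dark · Evaluation – control-normalized % inhibition with plate pattern correction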
HKDC1 inh: inhibitors of human hexokinase HKDC1 | Q2TB90 | 0.16% of 340,000 active | AID 493160 | recombinant HKDC1, G6PDH/diaphorase resazurin coupled fluorescence | inhibition, % at 20 µM;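 active means inhibition above about 35% when tested at 20 µM, limit read from the data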;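 further: plate controls were DMSO wells with enzyme for no effect and DMSO wells lacking enzyme for full effect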
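Assay system: in-house recombinant HK5 (HKDC1) enzyme. Input: HKDC1 at 5 µg/mL. Medium: Tris pH 8.0 buffer with MgCl2, Tween-20, BSA, BME. Dosing: single 20 µM dose. Schedule: 90 min reaction incubation at room temperature, dark. Signal: resazurin-to-resorufin fluorescence via G6PDH and diaphorase coupling, 525/613 nm. Controls: DMSO-enzyme wells negative, buffer-substituted wells positive.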
LMPTP inh: LMPTP (human) inhibition; P24666; recombinant LMPTP-A, OMFP fluorogenic substrate, fluorescence intensity; inhibition, % at 20 µM; 0.22% of 360,000 active;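 active means compounds that cut the enzyme signal by at least half of the control window in the single-dose screen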;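 further: plate controls were DMSO wells with enzyme plus substrate for no effect and substrate without enzyme for full effect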
Target sequence (P24666 whole entry, looked up): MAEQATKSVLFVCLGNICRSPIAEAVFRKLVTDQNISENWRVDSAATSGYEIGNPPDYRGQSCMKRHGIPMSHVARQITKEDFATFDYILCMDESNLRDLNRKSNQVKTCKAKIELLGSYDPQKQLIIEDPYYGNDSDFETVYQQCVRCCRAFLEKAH
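Test system: LMPTP-A phosphatase enzyme. Amount: LMPTP-A at 0.625 nM final in the reaction. Reagent: OMFP substrate, 400 µM final. Times: 50 min at room temperature. Signal: endpoint fluorescence intensity from OMFP dephosphorylation. Read-out basis: % inhibition. Benchmarks: no-enzyme and uninhibited controls.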
STEP conf: confirmation of human STEP phosphatase inhibitors; shares compounds with STEP block; recombinant STEP, OMFP fluorogenic substrate, fluorescence; inhibition, % at 20 µM; 32% of 520 active; call rule not given here;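 further: 0% = enzyme with substrate plus DMSO and 100% = substrate without enzyme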
Starred values were filed as active, the others as inactive; nt = not tested or not shown. Compounds with a hit are over-represented: about 1.8% of the library has one in this group of screens.

SMILES | DNMT1 inh | SUMO1-SIM PPI | Scp1 inh | STEP block | HKDC1 inh | LMPTP inh | STEP conf
COc1cc(C)c(NC(=O)C(=S)NCCc2ccccc2)cc1C | 3 | 1 | -4 | 47* | 0 | 2 | 6
CCc1nc2ccc(C(=O)N(C)Cc3ccco3)cn2c1N(C)CCCc1ccccc1 | 0 | 6 | nt | 0 | nt | -2 | nt
Cc1cc(-c2nnc3sc(-c4ccc(Cl)cc4Cl)nn23)n[nH]1 | 12 | -2 | 30 | 86* | 2 | 32 | 1
Cc1ccc(COc2ccc(CNCCCN3CCCCCC3=O)cc2)cc1 | 1 | 2 | 1 | 75* | -5 | -3 | 8
CCN(C(=O)COC(=O)c1ccccc1Cc1ccccc1)c1c(N)n(Cc2ccccc2)c(=O)[nH]c1=O | -1 | 2 | -3 | -2 | -1 | -1 | nt
N#Cc1ccc(C(=O)N2CCC3CC2c2cc(-c4ccccc4)ccc23)cc1 (centres undefined) | 1 | 8 | -8 | 70* | -4 | 2 | 21
CCCN(C)C1CN(Cc2cn(Cc3cccc(Cl)c3)nn2)S(=O)(=O)C1 (centres undefined) | nt | 4 | nt | nt | nt | -2 | nt
O=C1CC(c2ccccc2)Sc2nc3ccccc3n21 (centres undefined) | 0 | -1 | -4 | 1 | 3 | 0 | nt
CCOC(=O)C1=CC[C@@H](c2cccc(Br)c2)N(S(=O)(=O)c2ccc(F)cc2)[C@H]1c1cccc(Cl)c1 | nt | 0 | nt | nt | nt | 2 | nt
COc1ccccc1Nc1ccc([N+](=O)[O-])cc1N | -8 | -39 | 4 | 47* | -5 | 3 | 40*
Cc1cccc2c(C(=O)N3CCN(c4ccccn4)CC3)cc(-c3cccc(Br)c3)nc12 | -10 | -4 | -1 | 69* | -1 | 6 | 19
COC(=O)[C@@]1(Sc2ccc(C)cc2)CC(=O)N(C(=O)/C=C/c2ccccc2)[C@@H]1c1ccccc1 | nt | -4 | nt | nt | nt | 1 | nt
COC(=O)C[C@@H]1CC[C@H](NC(=O)CC2CC2)[C@@H](CO)O1 | nt | -2 | nt | nt | nt | -2 | nt
Cc1ccc(NCc2ccccc2O)cc1 | -2 | 2 | -11 | -4 | 8 | -1 | nt
COc1ccc2[nH]cc(CCNC(=O)c3ccccc3Cl)c2c1 | -29 | 2 | -6 | 46* | 4 | -1 | 12
COC(=O)N1CCCCC1c1cc(C(=O)Nc2ccc(OC)cc2C)no1 (centres undefined) | -1 | 0 | nt | -1 | nt | -1 | nt
O=C(N/N=C/C(Cl)=C/c1ccc([N+](=O)[O-])cc1)C(=O)Nc1cccc(C(=O)O)c1 | -4 | -4 | 12 | 46* | 17 | 0 | 4
N#Cc1cnc(SCC(=O)NNC(=O)COc2cccc3ccccc23)nc1N | -6 | 10 | 0 | 100* | 18 | 15 | 1
c1ccc(OC2CCCCC2N2CCOCC2)cc1 (centres undefined) | 2 | 4 | nt | 1 | nt | 1 | nt
NS(=O)(=O)c1ccc(NC(=S)N2CCC(Cc3ccccc3)CC2)cc1 | 2 | 5 | -6 | 80* | 1 | 3 | 31*
COc1ccc(NC(=O)c2ccc(Cl)c(S(=O)(=O)NCC3CCCO3)c2)c(OC)c1 (centres undefined) | 2 | 1 | -6 | -2 | 11 | 0 | nt
CC(=O)Nc1ccccc1-c1nc2ccccc2nc1OCC(=O)c1ccc(Cl)cc1 | -2 | -1 | -4 | 57* | -3 | -1 | -3
S=c1[nH]nc(-c2cccnc2)n1/N=C/c1ccc(Br)s1 | 1 | -4 | -2 | 36* | 3 | 8 | 29*
COc1ccc(NC(=S)N(CCc2ccc(OC)c(OC)c2)Cc2ccccn2)cc1 | 1 | -1 | -5 | 48* | -5 | -1 | 13
CCOc1ccc(C(=O)Nc2cc(-c3nc4ccccc4[nH]3)ccc2Cl)cc1[N+](=O)[O-] | -13 | 18 | 7 | 54* | 3 | 2 | 47*
SMILES | DNMT1 inh | SUMO1-SIM PPI | Scp1 inh | STEP block | HKDC1 inh | LMPTP inh | STEP conf
CCCCCOC(=O)c1c(N)n(CCOC)c2nc3ccccc3nc12 | -15 | 5 | 0 | 2 | 14 | 1 | nt
COc1cccc(C2CC(OCCF)=CC(=O)O2)c1 (centres undefined) | nt | -5 | nt | nt | nt | -2 | nt
Cc1cc(C)c(C)c(S(=O)(=O)NCC(=O)NCC2CCCCC2)c1C | 1 | 3 | -4 | -1 | -3 | 0 | nt
NS(=O)(=O)c1ccc(NC(=S)N2CCN(Cc3ccc4c(c3)OCO4)CC2)cc1 | -1 | -1 | -24 | 92* | 1 | -1 | 25
Cc1ccc(C(=O)N/N=C\c2ccc(OC(=O)c3cccc(F)c3)cc2)cn1 | 3 | 4 | 8 | 82* | -6 | 62* | -5
COCCCN(C(=S)Nc1c(C)cc(C)cc1C)C(C)c1ccccn1 (centres undefined) | 3 | 0 | -3 | 46* | -2 | -2 | 25*
CC1(C(=O)NC2CCCCCC2)CCN1C(=O)Cc1ccc(-c2ccccc2)cc1 (centres undefined) | -3 | 0 | nt | 0 | nt | 2 | nt
O=C(NCCC(F)(F)F)C1Cc2c(-c3ccc(Cl)cc3)ccnc2O1 (centres undefined) | 2 | -2 | nt | -2 | nt | 4 | nt

Screens as filed in PubChem BioAssay.
